Only some compounds are listed: those with a hit (about 4.2% of all), similar ones and a draw of the others.
OX1R antag-1: blocks the human orexin 1 receptor; AID 434989; inhibition, % at 5 µM; O43613; CHO/OX1R cells, Fluo-8 calcium fluorescence, orexin A; 330,000 tested, 0.43% active;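 active = inhibition above its plate's threshold, mean inhibition of all tested compounds on the plate plus 3 SD, cut at about 37% in these data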
Target sequence (O43613 whole entry, looked up): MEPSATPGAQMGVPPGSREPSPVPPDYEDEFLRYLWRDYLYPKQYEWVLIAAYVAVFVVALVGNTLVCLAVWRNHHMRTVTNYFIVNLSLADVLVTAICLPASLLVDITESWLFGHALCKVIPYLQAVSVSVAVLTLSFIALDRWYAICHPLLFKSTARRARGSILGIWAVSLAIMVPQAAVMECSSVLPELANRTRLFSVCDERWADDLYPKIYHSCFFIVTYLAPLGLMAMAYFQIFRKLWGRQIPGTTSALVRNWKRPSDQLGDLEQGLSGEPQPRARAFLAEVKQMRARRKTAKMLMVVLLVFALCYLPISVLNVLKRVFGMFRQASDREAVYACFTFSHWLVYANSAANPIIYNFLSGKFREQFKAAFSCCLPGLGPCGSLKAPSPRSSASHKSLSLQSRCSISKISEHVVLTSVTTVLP
CHO parental Ca: counter-screen: ATP calcium response change in parental CHO cells | parental CHO-K1, ATP-induced calcium, Fluo-8 fluorescence | inhibition, % at 5.6 µM | 330,000 tested, 0.63% active;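 active = inhibition above that plate's mean sample inhibition plus 3 SD, cut at about 26% in these data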
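Test system: parental CHO cells; detection: calcium-sensitive Fluo-8 fluorescence; evaluation: percent inhibition of calcium signal; also added: ATP as calcium-mobilizing challenge; repeats: one well per compound; control set: ATP-challenged DMSO wells low, unchallenged DMSO wells high; compound: single nominal dose of 5.6 µM per compound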
TAAR1 antag: antagonists of human TAAR1; 360,000 tested, 1.5% active; Q96RJ0; inhibition, % at 3 µM; CHO RD-HGA16 TAAR1, Fluo-8 calcium fluorescence, antagonist;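 active = inhibition above a per-plate cutoff, the mean inhibition of test compounds on that plate plus 3 SD, cut at about 49% in these data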
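System: RD-HGA16 CHO cells with stable hTAAR1 and Gα16 | Probe or stimulus: EC80 β-phenethylamine stimulus | Dosing: 3 µM, single point | Times: Dye loading 75 min at 37 °C, then 30 min room temperature | Measured by: Fluo-8 calcium-sensitive fluorescence | Read-out basis: % inhibition of agonist calcium response | Replicates: n of 1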
GalR3 antagonist: antagonists of human GalR3 | O60755 | HEK293 GalR3-CNG cAMP membrane potential fluorescence; galR3 body fused to GalR1 C-terminus | inhibition, % at 3 µM | 360,000 tested, 0.44% active | AID 651719;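 active = inhibition above the screen-wide average plus 3 SD, cut at about 13% in these data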;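 also: forskolin and galanin both at EC90 stimulate the cells; cAMP rise reported by CNG channel membrane potential dye signal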
TAAR1 ag: human TAAR1 agonism; Q96RJ0; CHO RD-HGA16 TAAR1, Fluo-8 calcium fluorescence; vehicle wells 0%, saturating PEA agonist 100%; activation, % at 3 µM; 360,000 tested, 0.99% active; AID 624467;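 active = activation above the mean activation of all test compounds in the run plus 3 SD, cut at about 38% in these data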
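System: CHO RD-HGA16 cells carrying human TAAR1 plus Gα16; Incubation: 17-24 h seeding, 75 min 37 °C dye, 30 min RT; Measured by: Fluo-8 fluorescence, 5 s baseline then 140 s kinetic read; Control set: DMSO and PEA EC100; Replication: single well for each compound.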
OX1R antag-2: antagonists of human orexin 1 receptor (OX1R); AID 485270; inhibition, % at 6.6 µM; 330,000 tested, 1.8% active; OX1R-expressing cells, FRET antagonist read-out; O43613; in the data active = inhibition mostly above about 38%, no sharp cut-off; inactive = mostly below about 40%
OX1R Fluo8 conf: confirmation of human orexin 1 receptor antagonists; shares compounds with OX1R antag-1; CHO/OX1R cells, orexin A calcium Fluo-8 fluorescence; AID 492963; 1,100 tested, 38% active; inhibition, % at 5 µM; in the data active = inhibition above about 29%
CHO Ca counter: counter-screen for OX1R antagonists: effect in parental CHO cells | 1,100 tested, 9.3% active | parental CHO-K1, ATP-induced calcium, Fluo-8 fluorescence | shares compounds with OX1R antag-1 | inhibition, % at 5.6 µM;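 active = inhibition above a per-plate limit, the mean inhibition of that plate's test compounds plus 3 SD, cut at about 25% in these data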
OX1R HTRF conf: confirmation of human orexin 1 receptor antagonists, HTRF format; OX1R-expressing cells, HTRF antagonist assay; shares compounds with OX1R antag-2; 1,800 tested, 49% active; inhibition, % at 6.6 µM; in the data active = inhibition above about 55%;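 also: CHO cells expressing OX1R stimulated with orexin A at about EC80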
CHO-K1 HTRF: signal in parental CHO-K1 cells, OX1R antagonist counter-screen; 1,800 tested, 48% active; inhibition, % at 6.6 µM; HTRF counterscreen; AID 493232; shares compounds with OX1R antag-2; in the data active = inhibition above about 17%
Numbers stand for hits; . = inactive; / = no result given.

SMILES	OX1R antag-1	CHO parental Ca	TAAR1 antag	GalR3 antagonist	TAAR1 ag	OX1R antag-2	OX1R Fluo8 conf	CHO Ca counter	OX1R HTRF conf	CHO-K1 HTRF
N#Cc1c(-c2ccccc2)nc(SCC(=O)N(c2ccccc2)c2ccccc2)[nH]c1=O	.	.	.	.	.	.	/	/	/	/
COc1cc(/C=N/NC(=O)CCn2c3ccccc3c3ccccc32)ccc1O	75	.	.	.	.	54	37	.	83	.
O=C(Nc1ccc(F)cc1)C1CCCN1S(=O)(=O)c1ccc(Br)cc1 (configuration not stated)	.	.	.	.	.	81	38	.	89	.
COc1ccc2oc(=N)c(C(=O)Nc3ccc(C)cc3)cc2c1	/	/	.	.	.	/	/	/	/	/
COc1ccc(N=Cc2oc3ccc4ccccc4c3c2O)cc1	.	.	.	.	.	58	.	.	67	.
COc1cccc(/C=C2/Oc3ccccc3N(CC(=O)NCC3CCCO3)C2=O)c1 (configuration not stated)	75	.	/	/	/	109	94	.	94	.
CN(C)C(=O)c1ccc(NC(=O)c2cccc(S(=O)(=O)N3CCN(Cc4ccccc4)CC3)c2)cc1	/	/	.	.	.	/	/	/	/	/
CCN(CC(O)Cn1c2ccccc2c2ccccc21)S(=O)(=O)c1ccc(C)cc1 (configuration not stated)	.	.	.	.	.	.	/	/	/	/
COC(=O)C1=C(C)NC2=C(C(=O)CCC2)C1c1cn(Cc2ccc(Br)cc2)nc1-c1ccccc1 (configuration not stated)	.	.	.	.	.	75	.	.	.	.
O=C(CNS(=O)(=O)c1ccc(Br)s1)NCCc1ccc(Cl)cc1	.	.	.	.	.	.	.	.	/	/
O=[N+]([O-])c1c(Nc2ccccc2O)cc(N2CCOCC2)c2nonc12	.	.	.	.	.	80	/	/	.	34
O=[N+]([O-])c1cccc(-c2nc(-c3cccs3)c(-c3cccs3)[nH]2)c1	.	.	58	.	.	99	.	.	74	.
CCOC(=O)c1ccc2nc(NC(=O)c3ccco3)sc2c1	.	.	.	.	.	81	35	.	86	18
CN(Cc1ccccc1)C(=O)CSc1nnc(-c2ccco2)n1-c1ccccc1	.	.	.	.	.	41	.	.	.	.
Cc1c(Nc2nc3ccccc3nc2NS(=O)(=O)c2cccc(Cl)c2)c(=O)n(-c2ccccc2)n1C	.	.	.	.	.	.	/	/	/	/
CC(=O)Nc1cccc(-c2nc3ccccc3s2)c1	.	.	.	.	.	76	.	.	.	.
COc1ccc(C(=O)N2CCCC(N3CCN(c4ccccc4F)CC3)C2)c(OC)n1 (configuration not stated)	.	.	.	.	.	.	/	/	/	/
Cc1ccc(C)c(OCCC(=O)NNC(=O)c2ccccc2)c1	.	.	.	.	.	.	.	.	/	/
COc1ccc(-c2nc3ccccc3s2)cc1O	85	.	.	.	.	112	37	.	98	.
COc1ccc(-n2c(=S)[nH]c3cc(C(=O)N(C)Cc4ccccc4)ccc3c2=O)cc1	.	.	.	.	.	.	/	/	/	/
Nn1c(-c2cccs2)nc2sc3c(c2c1=O)CCCC3	45	.	.	.	.	111	.	.	81	.
Cc1ccc(NC(=O)CNC(=O)c2ccco2)cc1	.	.	.	.	.	.	/	/	/	/
O=C(Nc1cccc(S(=O)(=O)NCc2ccco2)c1)c1cc(-c2ccc(F)cc2)nc2ccccc12	56	.	57	.	.	65	29	.	.	.
Cc1cccc(OCCCC(=O)Nc2ccc(Cl)c(S(=O)(=O)N3CCOCC3)c2)c1	.	.	.	.	.	.	.	.	/	/
Cc1ccc(S(=O)(=O)N(CCCO)CC(O)CON=C2c3ccccc3-c3ccccc32)cc1 (configuration not stated)	42	.	.	.	.	73	.	.	76	.
